Results: ChEMBL document CHEMBL5715960, “Epigenetic Co-Deregulation of EZH2/TET1 is a Senescence-Countering, Actionable Vulnerability in Triple-Negative Breast Cancer” (Theranostics, 2019)
The source made the active and inactive calls. The calls are words filed in the database; no cut-off is given here.

Columns and labels:
[1] = system: MDA-MB-231; experiment: Antitumor activity against human MDA-MB-231 cells xenografted in Crl:NU-Foxn1-nu/nu mouse assessed as reduction in tumor administered at 5 mg/kg, ip in presence of adriamycin treated for 21 days; assay type: functional, organism-based; conditions: time 21.0 day
[2] = system: MDA-MB-436; experiment: Effect on […] in human MDA-MB-436 cells assessed as repression in TET1 promoter EZH2 by ChiP-qPCR analysis; assay type: functional, cell-based
Outline: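 Cells treated with GSK343 or DMSO; chromatin immunoprecipitated with anti-EZH2 or anti-H3K27me3 antibody and quantified by qPCR with primers for the TET1 promoter; input as internal control, IgG as negative control.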

[3] = system: MDA-MB-231; experiment: Effect on human MDA-MB-231 cells assessed as decrease in H3K27me3 level at 2 uM in presence of adriamycin by immunoblot analysis; assay type: functional, cell-based
Outline: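 Immunoblot of MDA-MB-231 and MCF7 lysates after 0.005 µg/ml adriamycin with or without 2 µM GSK343, or DMSO. α-Tubulin and total H3 used as loading controls.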

[4] = system: MDA-MB-436; experiment: Antiproliferative activity in human MDA-MB-436 cells assessed as increase in SA-beta-gal positive cells at 2 uM for 5 days by SA-beta-gal staining analysis; assay type: functional, cell-based; conditions: time 5.0 day
Outline: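 GSK343 2 µM or DMSO for 5 days, then chromogenic SA-β-gal staining and counting of positive cells. Triplicate; mean ± SD.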

[5] = system: MCF7; experiment: Cytotoxicity against human MCF7 cells at 0.5 to 2 uM for 2 days by Guava viacount assay; assay type: toxicity, cell-based; conditions: mcf7, 48 h, dose 0.5-2 µM, time 2 day
Outline: (§1)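 Cells plated at 2 × 10^4 (24-well) or 1 × 10^5 (12-well), exposed to a range of GSK343 concentrations for 2 days against DMSO solvent control; cell number and viability read by Guava ViaCount flow cytometry, relative to DMSO. Triplicate; mean ± SD.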

[6] = system: MDA-MB-436; experiment: In vivo activation of p53 expression in Crl:NU-Foxn1-nu/nu mouse xenografted with human MDA-MB-436 cells at 5 mg/kg, ip in presence of adriamycin treated for 21 days; assay type: functional, organism-based; conditions: time 21.0 day
[7] = system: MDA-MB-436; experiment: Downregulation of E2F1 in human MDA-MB-436 cells at 2 uM for 2 days by immunoblot analysis; assay type: functional, cell-based; conditions: time 2.0 day
[8] = system: MDA-MB-436; experiment: Antiproliferative activity against human MDA-MB-436 cells assessed as increase in global H3K9me3 expression level by immunoblot analysis; assay type: functional, cell-based
Outline: (§2)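 Cells exposed to GSK343 at 2 µM (standard level unless stated otherwise), lysed and immunoblotted; α-tubulin and total H3 as loading controls.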

[9] = system: MDA-MB-436; experiment: Antiproliferative activity in human MDA-MB-436 cells expressing shTET1 assessed as increase in SA-beta-gal positive cells by SA-beta-gal staining analysis (reference value: 8.2+/-2.4%); assay type: functional
[10] = system: BT-474; experiment: Antiproliferative activity against human BT-474 cells assessed as increase in global H3K9me3 expression level by immunoblot analysis; assay type: toxicity, cell-based; outline: as §2
[11] = system: BT-474; experiment: Effect on human BT-474 cells assessed as increase in TET3 transcription by qRT-PCR analysis; assay type: functional, cell-based
Outline: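 qRT-PCR of TET1, TET2 and TET3 transcripts in breast cancer cells exposed to GSK343 (2 µM unless otherwise indicated), shown relative to DMSO-treated cells. Mean ± SD, triplicate unless stated.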

[12] = system: MDA-MB-436; experiment: Antiproliferative activity against human MDA-MB-436 cells assessed as increase in cell death at 10 uM for 2 days by Guava viacount assay; assay type: functional, cell-based; conditions: time 2.0 day; outline: as §1
[13] = system: MDA-MB-231; experiment: Downregulation of EZH2 transcription in human MDA-MB-231 cells at 2 uM for 2 days by immunoblot analysis; assay type: functional, cell-based; conditions: time 2.0 day
[14] = system: MDA-MB-231; experiment: Effect on human MDA-MB-231 cells expressing shTET1 assessed as increase in p21 cascade by immunoblot analysis; assay type: functional, cell-based
[15] = system: MDA-MB-231; experiment: Effect on human MDA-MB-231 cells expressing shTET1 assessed as increase in H3K9me3 cascade by immunoblot analysis; assay type: functional, cell-based
[16] = system: MDA-MB-231; experiment: Effect on human MDA-MB-231 cells expressing shTET1 assessed as reduction in PCNA by immunoblot analysis; assay type: functional, cell-based
[17] = system: BT-474; experiment: Induction of cell cycle arrest in human BT-474 cells assessed as accumulation of cells at S phase measured at 2 uM by BrdU/PI staining based flow cytometric analysis (reference value: 28.6%); assay type: functional
[18] = system: MDA-MB-231; experiment: In vivo activation of TET1 in Crl:NU-Foxn1-nu/nu mouse xenografted with human MDA-MB-231 cells at 5 mg/kg, ip in presence of adriamycin treated for 21 days; assay type: functional, organism-based; conditions: time 21.0 day
[19] = system: MDA-MB-231; experiment: Upregulation of TET1 in human MDA-MB-231 cells at 2 uM for 2 days by immunoblot analysis; assay type: functional, cell-based; conditions: time 2.0 day
[20] = system: MDA-MB-436; experiment: Effect on human MDA-MB-436 cells expressing shTET1 assessed as reduction in PCNA by immunoblot analysis; assay type: functional, cell-based
[21] = system: MDA-MB-231; experiment: Effect on human MDA-MB-231 cells assessed as increase in global 5hmc level by dot analysis; assay type: functional, cell-based
Outline: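 Global 5hmC measured by dot blot on genomic DNA from cells given GSK343 or carrying EZH2 knock-down, with DMSO or scrambled shRNA as controls. DNA denatured in 0.1 M NaOH at 99 °C for 5 min, then neutralized with ammonium sulfate pH 7.0. 5 µg spotted, UV-crosslinked, probed with anti-5hmC for 1 h at room temperature, ECL detection, dot intensity quantified. Mean ± SD.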

[22] = system: MDA-MB-436; experiment: Induction of apoptosis in human MDA-MB-436 cells xenografted in Crl:NU-Foxn1-nu/nu mouse assessed as apoptotic cells in tumor administered at 5 mg/kg, ip in presence of adriamycin treated for 21 days by TUNEL staining analysis; assay type: functional, organism-based; conditions: time 21.0 day
Outline: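 TUNEL staining of xenograft tumor sections. Dosing started when tumors reached about 50 mm3: twice-weekly intraperitoneal GSK343 5 mg/kg, adriamycin 1 mg/kg, the combination, or DMSO solvent control, for 21 days.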

[23] = system: SK-BR-3; experiment: Cytotoxicity against human SK-BR-3 cells at 0.5 to 2 uM for 2 days by Guava viacount assay; assay type: toxicity, cell-based; conditions: sk-br-3, 48 h, dose 0.5-2 µM, time 2 day; outline: as §1
[24] = system: MDA-MB-231; experiment: Upregulation of […] signalling in human MDA-MB-231 cells at 2 uM for 2 days by immunoblot analysis; assay type: functional, cell-based; conditions: time 2.0 day
[25] = system: MDA-MB-436; experiment: Effect on human MDA-MB-436 cells assessed as apoptotic phenotype by measuring increase in BIM expression level at 2 uM in presence of adriamycin by immunoblot analysis; assay type: functional, cell-based
Outline: (§3)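 Immunoblot of cell lysates after 0.05 µg/ml adriamycin alone, with 2 µM GSK343, or DMSO. α-Tubulin and total H3 used as loading controls.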

[26] = system: MCF7; experiment: Antiproliferative activity against human MCF7 cells assessed as increase in global H3K9me3 expression level by immunoblot analysis; assay type: toxicity, cell-based; outline: as §2
[27] = system: MDA-MB-436; experiment: Effect on human MDA-MB-436 cells expressing shTET1 assessed as increase in p21 cascade by immunoblot analysis; assay type: functional, cell-based
[28] = system: MDA-MB-231; experiment: Effect on human MDA-MB-231 cells assessed as apoptotic phenotype by measuring increase in PUMA expression level at 2 uM in presence of adriamycin by immunoblot analysis; assay type: functional, cell-based; outline: as §3
[29] = system: MDA-MB-436; experiment: Antiproliferative activity in human MDA-MB-436 cells expressing vector assessed as increase in SA-beta-gal positive cells by SA-beta-gal staining analysis (reference value: 10.3+/-3.7%); assay type: functional

CCCc1cc(C)[nH]c(=O)c1CNC(=O)c1cc(-c2ccnc(N3CCN(C)CC3)c2)cc2c1cnn2C(C)C
Activity [1]: Active | Activity [2]: Active | Activity [3]: Active | Activity [4]: Active | Activity [5]: Non-Toxic | Activity [6]: Active | Activity [7]: Active | Activity [8]: Active | Activity [9]: 20.3% | Activity [10]: Non-Toxic | Activity [11]: inactive | Activity [12]: Active | Activity [13]: Active | Activity [14]: inactive | Activity [15]: inactive | Activity [16]: inactive | Activity [17]: 26.8% | Activity [18]: Active | Activity [19]: Active | Activity [20]: inactive | Activity [21]: Active | Activity [22]: Active | Activity [23]: Non-Toxic | Activity [24]: Active | Activity [25]: Active | Activity [26]: Non-Toxic | Activity [27]: inactive | Activity [28]: Active | Activity [29]: 46.4%
